Publication PMC4479701 (mBio, 2015)
Converted amounts (≈) assume the structure as drawn. Like-named read-outs stand apart in the source and are kept apart here.

What was measured:
In vitro toxicity = assay type: cell-based, murine; conditions: mouse, J774.16 macrophage cells
In short: (§1)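 J774.16 murine macrophages were kept in DMEM with 10% FBS and 1% pen-strep, and used until passage eight. At passage 7, 10^5 cells/well were allowed to adhere for 14 h. Test compound was then added at 0.1 to 100 µg/ml, with drug-free wells as controls. Incubation at 37°C, 5% CO2.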

J774 cells = assay: In vitro toxicity; assay type: cell-based, murine
In short: as §1

[1] = In vivo toxicity, blood work; design: species or system mouse (CBA/J)
In short: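 Female CBA/J mice, 4 weeks old: five received 1.2 mg/kg/day test compound for 60 days, and three controls received a daily solvent injection. On day 60, blood was collected into one K2EDTA tube and one plain tube allowed to clot.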

[2] = Pharmacokinetics of BHBM in mice; assay type: in vivo, mouse (C3H/HeN); conditions: for half-life: C3H/HeN, mouse, plasma, ip, IS/IN mice
In short: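 Test compound was dissolved at 10 mg/ml (stock) in cremophor-ethanol 1:1 and diluted in PBS to 200 or 400 µg/ml. C3H/HeN mice (n = 3), either healthy or immunocompromised and P. murina-infected, received 0.8 or 1.6 mg/kg i.v. (tail vein) or i.p. in 100 µl. Blood was taken into K2EDTA predose and at 0.5, 1, 2, 4, 8, 12 and 24 h, and plasma stored at −80°C. t1/2 = 0.693/λz.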

C. neoformans cells = assay: In vitro passages, development of resistance; assay type: cell-based; conditions: 15 days of in vitro passages (120 generations), 10^6 cells/ml; data not shown
Candida krusei = assay: In vitro susceptibility testing; assay type: cell-based
In short: (§2)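 Inoculum prepared per CLSI M27-A3. Plates incubated at 37°C with 5% CO2 for 24 to 96 h. MIC was the lowest concentration inhibiting 50% of growth versus the drug-free control. Minimum fungicidal concentration was also measured: serial dilutions from wells were plated on YPD agar, and MFC was the lowest concentration yielding three or fewer colonies (99% of inoculum killed).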

Pneumocystis murina = assay: In vitro testing against Pneumocystis, inhibition of ATP; assay type: cell-based; conditions: read-out: IC50 (percentage inhibition of ATP)
[3] = test system: GlcCer synthesis in C. albicans cells; assay: GlcCer synthesis in C. albicans; assay type: cell-based; conditions: in vitro treatment; data not shown
C. albicans = assay: Yeast-to-hypha differentiation; assay type: cell-based; conditions: 4 µg/ml
In short: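 C. albicans yeast and hyphal forms were counted after exposure to test compound and compared with drug-free controls. Twenty random fields, about 120 cells, were scored.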

[4] = test system: GlcCer synthesis in J774.16 cells; assay: Labeling of mammalian cells with [3H]palmitate, TLC of GlcCer; assay type: cell-based, murine; conditions: [3H]palmitate labeling, 6 h
In short: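 J774.16 macrophages (5 × 10^6 cells/ml) adhered for 14 h in six-well plates. They were exposed for 4 h to test compound at the concentrations used for the fungal labeling, then given 30 µCi/ml [3H]palmitic acid for a further 2 h.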

Candida albicans = assay: In vitro susceptibility testing; assay type: cell-based
In short: as §2

Coccidioides spp. = assay type: cell-based
[5] = test system: sphingolipids of C. neoformans; assay: Sphingolipid profiling by TLC and LC-MS; assay type: cell-based
[6] = TLC, confirmed by mass spectrometry

For `Cc1ccccc1C(=O)NN=Cc1ccc(O)c(Br)c1` [BHBM, N′-(3-bromo-4-hydroxybenzylidene)-2-methylbenzohydrazide], which EC50 at 48 h (In vitro toxicity) is on record?
Its EC50 at 48 h is 50 µg/mL (≈ 150 µM).

What about the EC50/MIC80 selectivity index (J774 cells; J774 EC50 versus MIC) of the same compound?
Its EC50/MIC80 selectivity index is 50.

And the “selectivity index (EC50/MIC ratio)” value (J774 cells; macrophage cell line)?
Its value is > 50.

What about the “all other blood parameters for liver and kidney function” value ([1]; after 60 days of treatment) of the same compound?
The value was “normal”.

And the “liver aspartate aminotransferase (AST)” value ([1]; after 60 days of treatment, 1.2 mg/kg/day, untreated 50 ± 9)?
The value was 125 ± 75 U/liter.

And the tolerability in animals ([1]; mouse, in vivo)?
Its tolerability in animals is “well tolerated”.

And the half-life ([2]; 0.8 mg/kg, T1/2, IP 0.8 mg/kg (low dose))?
The half-life was 47.4 min.

What about the half-life ([2]; 1.6 mg/kg, T1/2, IP 1.6 mg/kg (high dose)) of the same compound?
Its half-life is 50.4 min.

And the “distribution to brain tissue” value ([2]; upon administration, data not shown)?
The value was “readily found in brain tissue”.

What about the development of resistance (C. neoformans cells) of the same compound?
The development of resistance was “did not develop resistance”.

And the MIC range (Candida krusei; ATCC 6258 (MDPL strain))?
Its MIC range is 16 µg/mL (≈ 48 µM).

And the MIC range (Candida krusei; MDPL strain (1))?
Its MIC range is 32 µg/mL (≈ 96 µM).

What about the MIC range (Candida krusei; QC FTL strains) of the same compound?
The MIC range was 8 µg/mL (≈ 24 µM).

What about the IC50 (Pneumocystis murina; 24 h) of the same compound?
The IC50 was 1.02 µg/mL (≈ 3.06 µM).

And the IC50 (Pneumocystis murina; 48 h)?
The IC50 was < 0.01 µg/mL.

What about the IC50 (Pneumocystis murina; 72 h) of the same compound?
Its IC50 is < 0.01 µg/mL.

And the IC50 (Pneumocystis murina; 96 h)?
The IC50 was 2.02 µg/mL (≈ 6.06 µM).

And the GlcCer synthesis [3]?
Its GlcCer synthesis is “inhibited GlcCer synthesis in a dose-dependent manner”.

What about the yeast-to-hypha differentiation (C. albicans) of the same compound?
Its yeast-to-hypha differentiation is “significantly reduced”.

And the “synthesis of mammalian GlcCer or other sphingolipids” value [4]?
The value was “no significant changes”.

What about the MIC range (Candida albicans; FTL strains (3)) of the same compound?
The MIC range was >32 µg/mL.

What about the MIC range (Candida albicans; MDPL strains (5)) of the same compound?
The MIC range was >32 µg/mL.

What about the MIC range (Coccidioides spp.) of the same compound?
Its MIC range is 8 to 16 µg/mL.

What about the “levels of C18 hydroxyceramide and its desaturated and methylated forms” value ([5]; LC-MS, D0 data not shown) of the same compound?
The value was “decreased”.

And the GlcCer levels [5, 6]?
The GlcCer levels was “decrease”.

What about the “dihydroceramide, sphingosine, and sphingosine-1-phosphate” value [5, 6] of the same compound?
Its value is “increased”.
